The source of these data is ChEMBL document CHEMBL5653606 (J Pharmacol Exp Ther, 2011).

Molecules are shown by their SMILES. The source made the active and inactive calls.

For test [1], the target named is T1, Fatty-acid amide hydrolase 1 (Homo sapiens) (UniProt O00519).
T1 sequence (whole entry): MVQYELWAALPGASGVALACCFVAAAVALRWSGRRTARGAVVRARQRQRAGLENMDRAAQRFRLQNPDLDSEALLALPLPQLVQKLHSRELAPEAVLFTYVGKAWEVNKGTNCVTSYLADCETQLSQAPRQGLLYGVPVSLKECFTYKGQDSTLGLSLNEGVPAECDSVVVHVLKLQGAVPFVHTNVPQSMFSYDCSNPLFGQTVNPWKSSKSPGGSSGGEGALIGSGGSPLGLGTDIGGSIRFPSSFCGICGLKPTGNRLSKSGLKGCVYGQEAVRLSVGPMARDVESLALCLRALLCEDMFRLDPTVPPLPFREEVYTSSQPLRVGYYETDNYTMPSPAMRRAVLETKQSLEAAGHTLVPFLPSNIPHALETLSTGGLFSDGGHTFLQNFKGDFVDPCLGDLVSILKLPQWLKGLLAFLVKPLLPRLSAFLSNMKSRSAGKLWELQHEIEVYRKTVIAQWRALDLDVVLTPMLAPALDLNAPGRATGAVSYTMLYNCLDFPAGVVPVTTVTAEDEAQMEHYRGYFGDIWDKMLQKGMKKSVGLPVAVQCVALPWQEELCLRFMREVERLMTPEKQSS
The test is described as follows: Inhibition of FAAH in human brain at 10 uM in presence of FP-rhodamine by competitive activity-based protein profiling method. Type of test: tissue-based. The procedure, abridged: (§1)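 Competitive ABPP on human and mouse brain, liver and heart proteomes (membrane and soluble fractions), exposed to compound at 10 or 100 μM or to DMSO. Serine hydrolases were then labeled with FP-rhodamine. Gels were read by fluorescence scanning, and loss of band labeling (FAAH or other hydrolases by kDa) was judged.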

Test [2] deals with T1, Fatty-acid amide hydrolase 1 (Homo sapiens). The test is described as follows: Inhibition of human FAAH assessed as kinact/Ki ratio in presence of glutamate dehydrogenase by 384-well format microplate reader assay. In short, it runs like this:
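Glutamate dehydrogenase-coupled assay in 384-well format, 50 μl final volume. NAD⁺ formed from ammonia released by oleamide hydrolysis, followed at 340 nm.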

The target is the same in test [3]. The test is described as follows: Inhibition of FAAH in human brain at 100 uM in presence of FP-rhodamine by competitive activity-based protein profiling method. Type of test: tissue-based. The procedure, abridged: as §1
Test [4] addresses T2, Fatty-acid amide hydrolase 1 (Mus musculus) (UniProt O08914).
T2 sequence (whole entry): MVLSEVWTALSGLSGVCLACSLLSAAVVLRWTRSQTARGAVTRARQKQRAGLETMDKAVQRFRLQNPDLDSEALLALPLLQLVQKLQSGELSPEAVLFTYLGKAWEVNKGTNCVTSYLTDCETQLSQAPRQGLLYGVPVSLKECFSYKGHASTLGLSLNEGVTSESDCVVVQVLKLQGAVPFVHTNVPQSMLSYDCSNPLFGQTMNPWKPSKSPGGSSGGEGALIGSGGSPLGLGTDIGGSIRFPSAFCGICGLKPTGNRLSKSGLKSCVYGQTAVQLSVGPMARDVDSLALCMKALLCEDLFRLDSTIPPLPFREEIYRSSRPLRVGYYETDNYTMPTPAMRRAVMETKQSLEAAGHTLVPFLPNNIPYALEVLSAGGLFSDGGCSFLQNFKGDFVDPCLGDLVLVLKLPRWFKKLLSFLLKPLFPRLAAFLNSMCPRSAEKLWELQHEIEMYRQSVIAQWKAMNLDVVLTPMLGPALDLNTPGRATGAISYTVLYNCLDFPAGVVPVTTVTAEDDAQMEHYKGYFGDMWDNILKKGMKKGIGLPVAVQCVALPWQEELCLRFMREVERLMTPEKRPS
Briefly: Inhibition of FAAH in mouse brain at 10 uM in presence of FP-rhodamine by competitive activity-based protein profiling method. Format: tissue-based. In short, it runs like this:
as §1

The target of test [5] is T2, Fatty-acid amide hydrolase 1 (Mus musculus). Briefly: Inhibition of FAAH in mouse brain at 100 uM in presence of FP-rhodamine by competitive activity-based protein profiling method. Format: tissue-based. The procedure, abridged:
as §1

The target in test [6] is T1, Fatty-acid amide hydrolase 1 (Homo sapiens). Briefly: Inhibition of FAAH (unknown origin) assessed as kinact/Ki ratio in presence of glutamate dehydrogenase by 384-well format microplate reader assay.
Test [7] concerns Mus musculus. The test is described as follows: In vivo inhibition of rhodamine-azide tagged FAAH expressed in mouse brain at 10 mg/kg, ip administered for 2 hrs by CC-ABPP method based in-gel fluorescence scanning analysis. Type of test: functional, organism-based. The procedure, abridged: (§2)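 Alkyne analog given at 10 mg/kg i.p. to FAAH(+/+) or FAAH(−/−) mice. Animals killed at 2 h. Brain or liver proteomes click-reacted with rhodamine-azide tag, then analyzed by in-gel fluorescence scanning.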

Test [8] has as its system Mus musculus. Briefly: In vivo inhibition of rhodamine-azide tagged FAAH expressed in mouse liver at 10 mg/kg, ip administered for 2 hrs by CC-ABPP method based in-gel fluorescence scanning analysis. Format: functional, organism-based. The procedure, abridged:
as §2

In test [9] the test system is Rattus norvegicus. The test is described as follows: Antihyperalgesic activity in CFA induced Sprague-Dawley rat assessed as partial reduction of mechanical allodynia at 3 mg/kg, ip by von frey test. Type of test: functional, organism-based. The procedure, abridged: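 CFA (150 μl, 1 mg/ml in mineral oil) injected into the plantar hind paw of male Sprague-Dawley rats (200–250 g). On day 5, the CB1 or CB2 antagonist was given at 3 mg/kg i.p. 10 min before testing, alongside a 3 mg/kg p.o. dose of the FAAH inhibitor. Mechanical paw withdrawal thresholds were measured with Von Frey hairs; n = 8 rats/group.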

The subject of test [10] is Rattus norvegicus. Briefly: Antihyperalgesic activity in MIA induced Sprague-Dawley rat assessed as increased joint compression thresholds at 30 mg/kg, po administered twice daily for 3 consecutive days measured after 2 to 4 hrs. Type of test: functional, organism-based. The settings on record: time 3.0 day. In short, it runs like this:
(§3)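 Male Sprague-Dawley rats (220–270 g), isoflurane-anesthetized, given 2 mg MIA in 0.9% saline (50 μl) intra-articular into the knee. From day 14, oral dosing at 10 ml/kg once daily for 3 days in 4% 2-hydroxypropyl-β-cyclodextrin/1% ethanol in 0.01 M HCl. Celecoxib 30 mg/kg in 0.5% methylcellulose twice daily. Joint compression threshold by digital Randall-Selitto at 2 and 4 h postdose on days 1 and 3; n = 10/group.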

Test [11] deals with Rattus norvegicus. The test is described as follows: Antihyperalgesic activity in MIA induced Sprague-Dawley rat assessed as effect on pain behaviour in contralateral knee joint at 0.3 to 3 mg/kg, po administered once daily for 3 consecutive days. The note with it: dose 0.3-3 mg/kg, time 3.0 day. Type of test: functional, organism-based. In short, it runs like this: as §3

In test [12] the target is T3, Fatty-acid amide hydrolase 1 (Rattus norvegicus) (UniProt P97612).
T3 sequence (whole entry): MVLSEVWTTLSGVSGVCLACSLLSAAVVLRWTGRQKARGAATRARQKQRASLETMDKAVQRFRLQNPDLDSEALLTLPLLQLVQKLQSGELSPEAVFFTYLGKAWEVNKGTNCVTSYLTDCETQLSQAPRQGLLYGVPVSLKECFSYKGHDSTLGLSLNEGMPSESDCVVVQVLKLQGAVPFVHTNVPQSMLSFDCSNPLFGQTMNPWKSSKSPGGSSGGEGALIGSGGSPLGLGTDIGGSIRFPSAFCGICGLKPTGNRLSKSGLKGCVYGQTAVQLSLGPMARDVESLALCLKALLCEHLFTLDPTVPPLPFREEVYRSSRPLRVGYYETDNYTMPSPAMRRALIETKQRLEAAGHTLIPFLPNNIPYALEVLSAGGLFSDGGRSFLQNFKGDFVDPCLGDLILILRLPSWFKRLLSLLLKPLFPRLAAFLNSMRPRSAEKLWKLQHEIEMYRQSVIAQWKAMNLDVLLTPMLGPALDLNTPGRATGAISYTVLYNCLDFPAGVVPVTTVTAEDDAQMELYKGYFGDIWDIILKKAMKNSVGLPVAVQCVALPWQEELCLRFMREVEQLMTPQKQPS
The test is described as follows: Inhibition of rat FAAH assessed as kinact/Ki ratio in presence of glutamate dehydrogenase by 384-well format microplate reader assay. In short, it runs like this: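 Purified recombinant FAAH (>95% pure), human or rat. Glutamate dehydrogenase-coupled assay in 384-well format, 50 μl final volume. NAD⁺ formed from ammonia released by oleamide hydrolysis, followed at 340 nm.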

For test [13], the target named is T3, Fatty-acid amide hydrolase 1 (Rattus norvegicus). The note with it: Sprague-Dawley, dose 10.0 mg/kg, route po.
Test [14] shares this target. The settings on record: Sprague-Dawley, dose 10.0 mg/kg, route po. This is another data set of the same source.
The target is the same in test [15]. The note with it: Sprague-Dawley, dose 10.0 mg/kg, route po. This is another data set of the same source.
Test [16] has the same target. The settings on record: Sprague-Dawley, dose 10.0 mg/kg, route po. The source holds these as a separate data set.
The target is the same in test [17]. The note with it: Sprague-Dawley, dose 10.0 mg/kg, route po. This is another data set of the same source.
The target is the same in test [18]. The settings on record: Sprague-Dawley, dose 10.0 mg/kg, route po. The source holds these as a separate data set.
Test [19] shares this target. The note with it: Sprague-Dawley, dose 10.0 mg/kg, route po. This is another data set of the same source.
Test [20] deals with Mus musculus. The test is described as follows: Antinociceptive activity in C57BL6/J mouse assessed as reduction in locomotive activity at 10 mg/kg, ip administered for 30 mins. Type of test: functional, organism-based. In short, it runs like this: (§4)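 Tetrad test in male C57BL6/J mice (7 weeks old; n = 8/group). Dosed i.p. at 10 ml/kg in 18:1:1 saline/Emulphor/ethanol, with a vehicle control group. Locomotive activity, thermal nociception (tail-immersion latency), catalepsy (60 s) and body temperature were assessed 30 min postdosing.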

The test system of test [21] is Mus musculus. The test is described as follows: Antinociceptive activity in C57BL6/J mouse assessed as increase in tail-immersion latency at 10 mg/kg, ip administered for 30 mins. Type of test: functional, organism-based. The procedure, abridged:
as §4

Test [22] deals with Mus musculus. The test is described as follows: Antinociceptive activity in C57BL6/J mouse assessed as increase in catalepsy at 10 mg/kg, ip administered for 30 mins. Format: functional, organism-based. In short, it runs like this:
as §4

Test [23] relates to Mus musculus. The test is described as follows: Antinociceptive activity in C57BL6/J mouse assessed as increase in body temperature at 10 mg/kg, ip administered for 30 mins. Format: functional, organism-based. The procedure, abridged:
as §4

Test [24] has as its system Mus musculus. The test is described as follows: In vivo inhibition of rhodamine-azide tagged FAAH in FAAH knockout mouse liver at 10 mg/kg, ip administered for 2 hrs by CC-ABPP method based in-gel fluorescence scanning analysis. Type of test: functional, organism-based. In short, it runs like this: as §2

For `NC(=O)c1cccc(-c2cccc(OC(=O)NC3CCCCC3)c2)c1`, the inhibition entry in [1], in test [3], in test [4] and in [5] was “Active” throughout. In addition, the Ratio in test [2] is 1590 M⁻¹ s⁻¹.

As to `C#CCCCOc1ccc(Oc2cccc(C=C3CCN(C(=O)Nc4cccnn4)CC3)c2)nc1`, in [6], the Ratio was 11900 M⁻¹ s⁻¹. In addition, the inhibition entry in the test on Mus musculus [7] and in the test with Mus musculus [8] was “Active” throughout.

As for `Cc1ccc(Cn2nc(C(=O)N[C@@H]3C(C)(C)[C@@H]4CC[C@@]3(C)C4)cc2-c2ccc(Cl)c(C)c2)cc1`, the result in the test on Rattus norvegicus [9] was inactive.

Take `Cc1ccc(-c2cc(C(F)(F)F)nn2-c2ccc(S(N)(=O)=O)cc2)cc1`: in the test on Rattus norvegicus [10], the outcome was Active. Also, the result with Rattus norvegicus [11] was inactive.

With `Cc1c(C(=O)NN2CCCCC2)nn(-c2ccc(Cl)cc2Cl)c1-c1ccc(Cl)cc1`, the result in the test on Rattus norvegicus [9] was inactive.

Take `O=C(Nc1ccccc1)N1CCC(Cc2cnc3ccccc3c2)CC1`: the Ratio in [12] amounted to 104 M⁻¹ s⁻¹.

In the case of `COc1ccc2cc([C@H](C)C(=O)O)ccc2c1`, the inhibition entry in test [13], in [14], in test [15], in test [16], in test [17] and in [18] was “inactive” each time. For the same molecule, in [19], the inhibition result is “inactive”.

In the case of `Cc1c(C(=O)c2cccc3ccccc23)c2cccc3c2n1[C@H](CN1CCOCC1)CO3`, the Activity entry with Mus musculus [20], in the test with Mus musculus [21], in the test on Mus musculus [22] and in the test on Mus musculus [23] was “Toxic” throughout.

As to `C#CCCCCCCCCCNC(=O)Oc1cccc(-c2cccc(C(N)=O)c2)c1`, the inhibition entry in the test with Mus musculus [7], in the test with Mus musculus [8] and with Mus musculus [24] was “Active” throughout.
